Experimental data reported in ChEMBL document CHEMBL1255404, “Spread of OXA-48-encoding plasmid in Turkey and beyond” (2010).
In brackets after ≈: the same amount, converted by molar mass.

Assays:
Assay type in all cases: functional
[1] = test system: Klebsiella pneumoniae; test: Antimicrobial activity against Klebsiella pneumoniae isolate Kp5A expressing beta-lactamase OXA-48 and SHV-5 by Etest method
[2] = test system: Klebsiella pneumoniae; test: Antimicrobial activity against Klebsiella pneumoniae isolate Kp7A expressing beta-lactamase OXA-48 by Etest method
Outline: (§1)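 MICs of β-lactams read from Etest strips. The test organisms are carbapenem-resistant, OXA-48-positive clinical Enterobacteriaceae isolates recovered from Turkey, Lebanon, Egypt, France and Belgium.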

[3] = test system: Escherichia coli; test: Antimicrobial activity against Escherichia coli isolate TOP10 harboring pBIC containing beta-lactamase OXA-48 located within transposon Tn1999.2 by Etest method
Outline: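 β-Lactam MICs read with Etest strips. Strains are E. coli TOP10 host and TOP10 transformants made with plasmid DNA extract when conjugation failed. Transformants were selected on LB agar with ticarcillin 50 μg/ml.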

[4] = test system: Klebsiella pneumoniae; test: Antimicrobial activity against Klebsiella pneumoniae isolate KpL expressing beta-lactamase OXA-48 by Etest method in presence of beta-lactamase inhibitor clavulanic acid; outline: as §1
[5] = test system: Klebsiella pneumoniae; test: Antimicrobial activity against Klebsiella pneumoniae isolate KpB expressing OXA-48 and CTX-M-15 by Etest method
[6] = test system: Klebsiella pneumoniae; test: Antimicrobial activity against Klebsiella pneumoniae isolate KpB expressing OXA-48 and CTX-M-15 by Etest method in presence of beta-lactamase inhibitor clavulanic acid; outline: as §1
[7] = test system: Klebsiella pneumoniae; test: Antimicrobial activity against Klebsiella pneumoniae isolate KpI-1 expressing beta-lactamase OXA-48 and CTX-M-15 by Etest method
[8] = test system: Citrobacter freundii; test: Antimicrobial activity against Citrobacter freundii isolate expressing beta-lactamase OXA-48 by Etest method in presence of beta-lactamase inhibitor clavulanic acid; outline: as §1
[9] = test system: Providencia rettgeri; test: Antimicrobial activity against Providencia rettgeri isolate expressing beta-lactamase OXA-48 and TEM-101 by Etest method
[10] = test system: Klebsiella pneumoniae; test: Antimicrobial activity against Klebsiella pneumoniae isolate KpBEL expressing beta-lactamase OXA-48 by Etest method in presence of beta-lactamase inhibitor clavulanic acid; outline: as §1
[11] = test system: Klebsiella pneumoniae; test: Antimicrobial activity against Klebsiella pneumoniae isolate KpE expressing beta-lactamase OXA-48 and CTX-M-15 by Etest method in presence of beta-lactamase inhibitor clavulanic acid; outline: as §1
[12] = test system: Escherichia coli; test: Antimicrobial activity against Escherichia coli isolate J53 harboring pL containing beta-lactamase OXA-48 located within transposon Tn1999.2 by Etest method
Outline: (§2)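 β-Lactam MICs read with Etest strips. Strains are E. coli J53 recipient and J53 transconjugants carrying OXA-48-positive plasmids recovered from clinical enterobacterial isolates.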

[13] = test system: Escherichia coli; test: Antimicrobial activity against Escherichia coli isolate J53 harboring p7A containing beta-lactamase OXA-48 located within transposon Tn1999 by Etest method in presence of beta-lactamase inhibitor clavulanic acid; outline: as §2
[14] = test system: Klebsiella pneumoniae; test: Antimicrobial activity against Klebsiella pneumoniae isolate KpBEL expressing beta-lactamase OXA-48 by Etest method; outline: as §1
[15] = test system: Escherichia coli; test: Antimicrobial activity against Escherichia coli isolate J53 harboring pI-2 containing beta-lactamase OXA-48 located within transposon Tn1999.2 by Etest method in presence of beta-lactamase inhibitor clavulanic acid; outline: as §2
[16] = test system: Escherichia coli; test: Antimicrobial activity against Escherichia coli isolate J53 harboring p5A containing beta-lactamase OXA-48 located within transposon Tn1999 by Etest method in presence of beta-lactamase inhibitor clavulanic acid; outline: as §2
[17] = test system: Escherichia coli; test: Antimicrobial activity against Escherichia coli isolate J53 harboring pA-1 containing beta-lactamase OXA-48 located within transposon Tn1999 by Etest method; outline: as §2
[18] = test system: Klebsiella pneumoniae; test: Antimicrobial activity against Klebsiella pneumoniae isolate KpI-2 expressing beta-lactamase OXA-48 and CTX-M-15 by Etest method in presence of beta-lactamase inhibitor clavulanic acid; outline: as §1
[19] = test system: Escherichia coli; test: Antimicrobial activity against Escherichia coli isolate J53 by Etest method; outline: as §2
[20] = test system: Escherichia coli; test: Antimicrobial activity against Escherichia coli isolate J53 harboring pEnc2 containing beta-lactamase OXA-48 located within transposon Tn1999 by Etest method; outline: as §2
[21] = test system: Escherichia coli; test: Antimicrobial activity against Escherichia coli isolate A expressing beta-lactamase OXA-48 and TEM-150 by Etest method in presence of beta-lactamase inhibitor clavulanic acid; outline: as §1
[22] = test system: Escherichia coli; test: Antimicrobial activity against Escherichia coli isolate J53 harboring pCF containing beta-lactamase OXA-48 located within transposon Tn1999 by Etest method in presence of beta-lactamase inhibitor clavulanic acid; outline: as §2
[23] = test system: Escherichia coli; test: Antimicrobial activity against Escherichia coli isolate J53 harboring pBb containing beta-lactamase OXA-48 located within transposon Tn1999.2 by Etest method in presence of beta-lactamase inhibitor clavulanic acid; outline: as §2
[24] = test system: Enterobacter cloacae; test: Antimicrobial activity against Enterobacter cloacae isolate 1 expressing beta-lactamase OXA-48 and SHV-5 by Etest method in presence of beta-lactamase inhibitor clavulanic acid; outline: as §1
[25] = test system: Klebsiella pneumoniae; test: Antimicrobial activity against Klebsiella pneumoniae isolate Kp3A expressing beta-lactamase OXA-48 by Etest method; outline: as §1
[26] = test system: Klebsiella pneumoniae; test: Antimicrobial activity against Klebsiella pneumoniae isolate KpI-2 expressing beta-lactamase OXA-48 and CTX-M-15 by Etest method
[27] = test system: Enterobacter cloacae; test: Antimicrobial activity against Enterobacter cloacae isolate 1 expressing beta-lactamase OXA-48 and SHV-5 by Etest method
[28] = test system: Escherichia coli; test: Antimicrobial activity against Escherichia coli isolate J53 harboring pL containing beta-lactamase OXA-48 located within transposon Tn1999.2 by Etest method in presence of beta-lactamase inhibitor clavulanic acid; outline: as §2
[29] = test system: Escherichia coli; test: Antimicrobial activity against Escherichia coli isolate J53 by Etest method in presence of beta-lactamase inhibitor clavulanic acid
[30] = test system: Escherichia coli; test: Antimicrobial activity against Escherichia coli isolate J53 harboring pA-1 containing beta-lactamase OXA-48 located within transposon Tn1999 by Etest method in presence of beta-lactamase inhibitor clavulanic acid; outline: as §2
[31] = test system: Escherichia coli; test: Antimicrobial activity against Escherichia coli isolate J53 harboring p6A containing beta-lactamase OXA-48 located within transposon Tn1999 by Etest method in presence of beta-lactamase inhibitor clavulanic acid; outline: as §2
[32] = test system: Escherichia coli; test: Antimicrobial activity against Escherichia coli isolate J53 harboring pI-1 containing beta-lactamase OXA-48 located within transposon Tn1999.2 by Etest method in presence of beta-lactamase inhibitor clavulanic acid; outline: as §2
[33] = test system: Escherichia coli; test: Antimicrobial activity against Escherichia coli isolate A expressing beta-lactamase OXA-48 and TEM-150 by Etest method
[34] = test system: Escherichia coli; test: Antimicrobial activity against Escherichia coli isolate J53 harboring pE containing beta-lactamase OXA-48 located within transposon Tn1999.2 by Etest method in presence of beta-lactamase inhibitor clavulanic acid; outline: as §2
[35] = test system: Escherichia coli; test: Antimicrobial activity against Escherichia coli isolate J53 harboring pBEL containing beta-lactamase OXA-48 located within transposon Tn1999.2 by Etest method in presence of beta-lactamase inhibitor clavulanic acid; outline: as §2
[36] = test system: Escherichia coli; test: Antimicrobial activity against Escherichia coli isolate J53 harboring pEcA containing beta-lactamase OXA-48 located within transposon Tn1999.2 by Etest method in presence of beta-lactamase inhibitor clavulanic acid; outline: as §2

Row | Compound | MIC [1] | MIC [2] | MIC [3] | MIC [4] | MIC [5] | MIC [6] | MIC [7] | MIC [8] | MIC [9] | MIC [10] | MIC [11] | MIC [12] | MIC [13] | MIC [14] | MIC [15] | MIC [16] | MIC [17] | MIC [18] | MIC [19] | MIC [20] | further results
1 | CC1(C)S[C@@H]2[C@H](NC(=O)[C@H](N)c3ccc(O)cc3)C(=O)N2[C@H]1C(=O)O [AMOXICILLIN] | > 512 µg/mL | > 512 µg/mL | > 512 µg/mL | > 256 µg/mL | > 512 µg/mL | > 512 µg/mL | > 512 µg/mL | > 512 µg/mL | > 256 µg/mL | > 256 µg/mL | > 512 µg/mL | > 256 µg/mL | > 512 µg/mL | > 256 µg/mL | > 512 µg/mL | > 512 µg/mL | > 512 µg/mL | > 512 µg/mL | 4 µg/mL (≈ 10.9 µM) | > 512 µg/mL | MIC [21]: > 256 µg/mL; MIC [22]: > 512 µg/mL; MIC [23]: > 512 µg/mL; MIC [24]: > 512 µg/mL; MIC [25]: > 512 µg/mL; MIC [26]: > 512 µg/mL; MIC [27]: > 512 µg/mL; MIC [28]: > 256 µg/mL; MIC [29]: 4 µg/mL; MIC [30]: 128 µg/mL; MIC [31]: > 512 µg/mL; MIC [32]: > 512 µg/mL; MIC [33]: > 256 µg/mL; MIC [34]: > 512 µg/mL; MIC [35]: > 256 µg/mL; MIC [36]: > 256 µg/mL
2 | CC1(C)S[C@@H]2[C@H](NC(=O)[C@H](C(=O)O)c3ccsc3)C(=O)N2[C@H]1C(=O)O [TICARCILLIN] | > 512 µg/mL | > 512 µg/mL | > 512 µg/mL | > 256 µg/mL | > 512 µg/mL | > 512 µg/mL | > 512 µg/mL | > 512 µg/mL | > 256 µg/mL | > 256 µg/mL | > 512 µg/mL | > 256 µg/mL | > 512 µg/mL | > 256 µg/mL | > 512 µg/mL | > 512 µg/mL | > 512 µg/mL | > 512 µg/mL | 2 µg/mL (≈ 5.2 µM) | > 512 µg/mL | MIC [21]: > 256 µg/mL; MIC [22]: > 512 µg/mL; MIC [23]: > 512 µg/mL; MIC [24]: > 512 µg/mL; MIC [25]: > 512 µg/mL; MIC [26]: > 512 µg/mL; MIC [27]: > 512 µg/mL; MIC [28]: > 256 µg/mL; MIC [29]: 2 µg/mL; MIC [30]: 128 µg/mL; MIC [31]: > 512 µg/mL; MIC [32]: > 512 µg/mL; MIC [33]: > 256 µg/mL; MIC [34]: > 512 µg/mL; MIC [35]: > 256 µg/mL; MIC [36]: > 256 µg/mL
